Converted amounts (≈) assume the structure as drawn.
Columns and labels:
Assay type in all cases: functional
Staphylococcus aureus [1] = assay: Antibacterial activity against methicillin-resistant Staphylococcus aureus 2658 RCMB after 18 hrs by broth microdilution assay
Summary of the method: (§1)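 Broth microdilution: inoculum from 0.5 McFarland suspension diluted to about 5 × 10^5 CFU/mL. Media were cation-adjusted Mueller-Hinton broth for staphylococci, brain heart infusion for E. faecium, and tryptone soya broth for E. faecalis, S. pneumoniae and L. monocytogenes.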

Staphylococcus aureus [2] = assay: Bactericidal activity against methicillin-resistant Staphylococcus aureus NRS123 USA400 incubated fo 18 hrs followed by re-plating on tryptic soy agar plates at 37 degC for 18 hrs by broth microdilution assay; conditions: NRS123 USA400, 18 h
Staphylococcus aureus [3] = assay: Bactericidal activity against vancomycin-resistant Staphylococcus aureus VRS10 incubated fo 18 hrs followed by re-plating on tryptic soy agar plates at 37 degC for 18 hrs by broth microdilution assay; conditions: VRS10, 18 h
Staphylococcus aureus [4] = assay: Antibacterial activity against vancomycin-resistant Staphylococcus aureus VRS12 after 18 hrs by broth microdilution assay; conditions: VRS12, 18 h; summary of the method: as §1
Staphylococcus aureus [5] = assay: Antibacterial activity against vancomycin-resistant Staphylococcus aureus VRS10 after 18 hrs by broth microdilution assay; conditions: VRS10, 18 h; summary of the method: as §1
Staphylococcus aureus [6] = assay: Antibacterial activity against methicillin-sensitive Staphylococcus aureus ATCC 6538 after 18 hrs by broth microdilution assay; conditions: ATCC 6538, 18 h; summary of the method: as §1
Staphylococcus aureus [7] = assay: Bactericidal activity against methicillin-sensitive Staphylococcus aureus NRS107 incubated fo 18 hrs followed by re-plating on tryptic soy agar plates at 37 degC for 18 hrs by broth microdilution assay; conditions: NRS107, 18 h
Staphylococcus aureus [8] = assay: Bactericidal activity against methicillin-resistant Staphylococcus aureus NRS386 incubated fo 18 hrs followed by re-plating on tryptic soy agar plates at 37 degC for 18 hrs by broth microdilution assay; conditions: NRS386, 18 h
Staphylococcus aureus [9] = assay: Bactericidal activity against methicillin-sensitive Staphylococcus aureus ATCC 6538 incubated fo 18 hrs followed by re-plating on tryptic soy agar plates at 37 degC for 18 hrs by broth microdilution assay; conditions: ATCC 6538, 18 h
Staphylococcus aureus [10] = assay: Bactericidal activity against methicillin-resistant Staphylococcus aureus NRS119 incubated fo 18 hrs followed by re-plating on tryptic soy agar plates at 37 degC for 18 hrs by broth microdilution assay; conditions: NRS119, 18 h
Staphylococcus aureus [11] = assay: Bactericidal activity against vancomycin-resistant Staphylococcus aureus VRS12 incubated fo 18 hrs followed by re-plating on tryptic soy agar plates at 37 degC for 18 hrs by broth microdilution assay; conditions: VRS12, 18 h
Staphylococcus aureus [12] = assay: Antibacterial activity against methicillin-sensitive Staphylococcus aureus NRS107 after 18 hrs by broth microdilution assay; conditions: NRS107, 18 h; summary of the method: as §1
Staphylococcus aureus [13] = assay: Antibacterial activity against methicillin-resistant Staphylococcus aureus NRS384 USA300 after 18 hrs by broth microdilution assay; conditions: NRS384 USA300, 18 h; summary of the method: as §1
Staphylococcus aureus [14] = assay: Antibacterial activity against methicillin-resistant Staphylococcus aureus NRS123 USA400 after 18 hrs by broth microdilution assay; conditions: NRS123 USA400, 18 h; summary of the method: as §1
Staphylococcus aureus [15] = assay: Bactericidal activity against methicillin-resistant Staphylococcus aureus NRS385 incubated fo 18 hrs followed by re-plating on tryptic soy agar plates at 37 degC for 18 hrs by broth microdilution assay; conditions: NRS385, 18 h
Staphylococcus aureus [16] = assay: Bactericidal activity against methicillin-resistant Staphylococcus aureus NRS384 USA300 incubated fo 18 hrs followed by re-plating on tryptic soy agar plates at 37 degC for 18 hrs by broth microdilution assay; conditions: NRS384 USA300, 18 h

Row | SMILES | MIC (Staphylococcus aureus [1]) [µg/mL] | also measured
1 | Cc1nc(-c2ccc(C(C)(C)C)cc2)sc1-c1ccnc(N2CCOCC2)n1 | 25 (≈ 63.4 µM) | 
2 | Cc1nc(-c2ccc(C(C)(C)C)cc2)sc1-c1ccnc(NC(=N)N2CCN(C)CC2)n1 | 3.12 (≈ 6.94 µM) | 
3 | Cc1nc(-c2ccc(C(C)(C)C)cc2)sc1-c1ccnc(N2CCCC2)n1 | > 50 | 
4 | CCNc1nccc(-c2sc(-c3ccc(C(C)(C)C)cc3)nc2C)n1 | > 50 | 
5 | Cc1nc(-c2ccc(C(C)(C)C)cc2)sc1-c1ccnc(N(C)C)n1 | > 50 | 
6 | Cc1nc(-c2ccc(C(C)(C)C)cc2)sc1-c1ccnc(NC(=N)N)n1 | 1.56 (≈ 4.26 µM) | 
7 | Cc1nc(-c2ccc(C(C)(C)C)cc2)sc1-c1ccnc(NC2CCCC2)n1 | > 50 | 
8 | Cc1nc(-c2ccc(C(C)(C)C)cc2)sc1-c1ccnc(NC2CCCCC2)n1 | > 50 | 
9 | Cc1nc(-c2ccc(C(C)(C)C)cc2)sc1-c1ccnc(NN)n1 | 1.56 (≈ 4.6 µM) | 
10 | CC(=O)NC[C@H]1CN(c2ccc(N3CCOCC3)c(F)c2)C(=O)O1 [LINEZOLID] |  | MBC (Staphylococcus aureus [2]): 32 µg/mL (≈ 94.9 µM); MBC (Staphylococcus aureus [3]): 64 µg/mL (≈ 190 µM); MIC (Staphylococcus aureus [4]): 1 µg/mL (≈ 2.96 µM); MIC (Staphylococcus aureus [5]): 1 µg/mL (≈ 2.96 µM); MIC (Staphylococcus aureus [6]): 1 µg/mL (≈ 2.96 µM); MBC (Staphylococcus aureus [7]): 16 µg/mL (≈ 47.4 µM); MBC (Staphylococcus aureus [8]): 64 µg/mL (≈ 190 µM); MBC (Staphylococcus aureus [9]): 16 µg/mL (≈ 47.4 µM); MBC (Staphylococcus aureus [10]): > 64 µg/mL; MBC (Staphylococcus aureus [11]): 64 µg/mL (≈ 190 µM); MIC (Staphylococcus aureus [12]): 1 µg/mL (≈ 2.96 µM); MIC (Staphylococcus aureus [13]): 1 µg/mL (≈ 2.96 µM); MIC (Staphylococcus aureus [14]): 1 µg/mL (≈ 2.96 µM); MBC (Staphylococcus aureus [15]): 16 µg/mL (≈ 47.4 µM); MBC (Staphylococcus aureus [16]): 32 µg/mL (≈ 94.9 µM)
11 | Cc1nc(-c2ccc(C(C)(C)C)cc2)sc1-c1ccnc(N2CCC2)n1 | > 50 | 
12 | Cc1nc(-c2ccc(C(C)(C)C)cc2)sc1-c1ccnc(N=C(N(C)C)N(C)C)n1 | > 50 | 
13 | Cc1nc(-c2ccc(C(C)(C)C)cc2)sc1-c1ccnc(NC(=N)N2CCCC2)n1 | 50 (≈ 119 µM) | 
14 | Cc1nc(-c2ccc(C(C)(C)C)cc2)sc1-c1ccnc(N)n1 | 6.25 (≈ 19.3 µM) | 
15 | CNc1nccc(-c2sc(-c3ccc(C(C)(C)C)cc3)nc2C)n1 | 25 (≈ 73.9 µM) | 
16 | Cc1nc(-c2ccc(C(C)(C)C)cc2)sc1-c1ccnc(-c2cccnc2)n1 | > 50 | 
17 | CNC(=N)Nc1nccc(-c2sc(-c3ccc(C(C)(C)C)cc3)nc2C)n1 | 1.56 (≈ 4.1 µM) | 
18 | Cc1nc(-c2ccc(C(C)(C)C)cc2)sc1-c1ccnc(N2CC(O)C2)n1 | 6.25 (≈ 16.4 µM) | 

Reference: ChEMBL document CHEMBL4229382, “Phenylthiazoles with tert-Butyl side chain: Metabolically stable with anti-biofilm activity” (Eur J Med Chem, 2018)
